High-throughput results from PubChem.
RBBP9 inh – inhibitors of human serine hydrolase RBBP9; recombinant RBBP9, FP-Rh probe fluorescence polarization; inhibition, % at 7.94 µM; 220,000 compounds, 0.2% hits; AID 1515;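 active = inhibition above the campaign mean of all tested compounds plus 3 SD, cut at about 14% in these data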;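 also: plate controls were DMSO wells with RBBP9 for no effect and wells lacking RBBP9 protein for full effect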
Target sequence (O75884 whole entry, looked up): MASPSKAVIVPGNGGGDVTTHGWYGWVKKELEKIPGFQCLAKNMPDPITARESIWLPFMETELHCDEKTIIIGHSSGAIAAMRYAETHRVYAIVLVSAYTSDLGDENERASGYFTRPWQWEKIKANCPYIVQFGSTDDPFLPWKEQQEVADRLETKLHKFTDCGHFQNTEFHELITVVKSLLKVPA
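Test system: recombinant human RBBP9; Timing: 30 min then 45 min, 25 °C; Detection: fluorescence polarization; Control set: RBBP9 with DMSO as uninhibited control, no-protein wells as full inhibition; Compound dosing: one concentration, 7.94 µM nominal, 0.794% DMSO; Probe or stimulus: FP-Rh activity-based probe, 375 nM before mixing.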
SIAE primary – blocks human sialic acid acetylesterase; SIAE FP-Rh probe binding, fluorescence polarization; inhibition, % at 9.66 µM; 370,000 compounds, 0.69% hits;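 active = inhibition above a cutoff: mean of compounds within the control limits plus 3 SD of those, cut at about 17% in these data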;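 also: 0% = plate median of compound wells and 100% = probe without SIAE protein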
ABHD4 inh – ABHD4 (mouse) inhibition, primary FP screen; Q8VD66; purified mABHD4, FP-Rh probe fluorescence polarization; inhibition, % at 8.92 µM; 370,000 compounds, 0.54% hits; AID 720543;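 active = inhibition exceeding the mean over every tested compound plus 3 SD, cut at about 30% in these data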;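 also: 0% = plate median of compound wells and 100% = S159A mutant with DMSO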
Target sequence (Q8VD66 whole entry, looked up): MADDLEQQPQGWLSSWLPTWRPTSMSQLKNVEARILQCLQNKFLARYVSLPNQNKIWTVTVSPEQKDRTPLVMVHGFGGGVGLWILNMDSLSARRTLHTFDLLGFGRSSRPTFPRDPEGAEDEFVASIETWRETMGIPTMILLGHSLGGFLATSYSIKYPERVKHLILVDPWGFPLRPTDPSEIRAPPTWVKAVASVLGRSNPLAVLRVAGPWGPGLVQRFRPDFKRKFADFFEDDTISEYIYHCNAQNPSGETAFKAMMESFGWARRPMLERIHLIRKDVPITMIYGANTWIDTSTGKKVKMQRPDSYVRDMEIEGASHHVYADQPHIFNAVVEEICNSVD
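Test system: mABHD4 protein; Read-out basis: % inhibition; Incubation: 45 min + 60 min at 25 °C; Repeats: single replicate; Technique: fluorescence polarization with parallel and perpendicular emission, 525/598 nm; Compound: 8.92 µM, single dose; Benchmarks: full inhibition S159A mutant plus DMSO, zero as sample-well median.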
HTRA1 inh – blocks human HTRA1 serine peptidase; Q92743; recombinant HTRA1, FP-rhodamine activity-based probe, fluorescence polarization; inhibition, % at 5.96 µM; 340,000 compounds, 0.5% hits; in the data active = inhibition above about 36%;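 also: 0% = enzyme with DMSO and 100% = wells lacking enzyme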
mABHD4 conf – confirmation of mouse ABHD4 inhibitors; shares compounds with ABHD4 inh; purified mABHD4, FP-Rh probe fluorescence polarization; inhibition, % at 8.92 µM; 1,800 compounds, 55% hits;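 active = mean inhibition across replicates above the hit cutoff set in the primary screen, cut at about 30% in these data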;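 also: 0% = wild-type ABHD4 with DMSO and 100% = catalytically dead S159A mutant with DMSO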
SIAE inh conf – confirmation of human SIAE inhibitors; 2,300 compounds, 13% hits; SIAE FP-Rh activity-based probe, fluorescence polarization; AID 1117263; inhibition, % at 9.66 µM; shares compounds with SIAE primary;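 active = mean inhibition of the replicates above the hit cutoff set in the primary screen, cut at about 17% in these data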;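 also: 0% = SIAE with DMSO and probe and 100% = probe without SIAE; inhibitors lower polarization as more probe stays unbound to SIAE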
Starred values were filed as active, the others as inactive; . = no result given; + = active, no number. Most compounds without a hit are left out; they make up all but 1.4% or so of the library.

SMILES	RBBP9 inh	SIAE primary	ABHD4 inh	HTRA1 inh	mABHD4 conf	others
Cc1ccccc1-n1c(O)c(/C=N/NC(=O)c2ccccc2O)c(=O)[nH]c1=S	-3	-31	7	1	.
O=C(NCCN1CCC2(CC1)C(=O)NCN2c1ccccc1)c1ccccc1F	.	2	6	.	.
C[C@H](NC(=O)OCc1ccccc1)C(=O)NC(Cc1ccccc1)P(=O)(Oc1ccccc1)Oc1ccccc1 (stereo partly drawn)	.	5	-11	.	.
BrCC(Br)(Br)Br	.	6	0	-1	.
CCN1/C(=C/C=C/C2=[N+](CC)c3ccccc3C2(C)C)C(C)(C)c2ccccc21	.	+	+	-288	+	SIAE inh conf=+
O=[N+]([O-])c1cc(O)c(O)c([N+](=O)[O-])c1	.	6	74*	35	50*
COC(=O)C1=C(c2ccc(OCc3ccccc3)cc2)C[C@@H]2CC[C@H]1N2C(=O)NCc1ccc2c(c1)OCO2	.	0	51*	-24	33*
COc1ccc(C2=CC(c3ccc4c(c3)OCO4)c3c(c4ccccc4oc3=O)O2)cc1OC (stereo not drawn)	.	-17	8	1	.
COc1cccc(C(c2nnnn2C2CCCCC2)N2CCC3(CC2)C(=O)NCN3c2ccccc2)c1OC (stereo not drawn)	.	-2	-3	.	.
O=C1CC=C2C3CC4N(CCC45c4cc(O)c(O)cc4N1C25)CC3=CCBr (stereo not drawn)	.	4	20	11	.
CCCCn1c(O)c(/C=N/N2CCOCC2)c(=O)[nH]c1=S	-4	19*	-1	-3	.	SIAE inh conf=2
O=C(N/N=C/c1c(O)n(C2CC2)c(=S)[nH]c1=O)c1ccccc1O	-4	-22	35*	4	25
O=c1[nH]c2ccccc2n1C1CCN(C(CCc2ccccc2)c2nnnn2C2CCCCC2)CC1 (stereo not drawn)	.	-9	-5	.	.
COC(=O)C1=C(c2cccc(OCc3ccccc3)c2)C[C@@H]2CC[C@H]1N2C(=O)NCc1ccc(OC)cc1	.	-9	-2	-35	.
Cc1cc(OCC(=O)N2CCC(C(N)=O)CC2)c2c3c(c(=O)oc2c1)CCCC3	.	18*	-1	-2	.	SIAE inh conf=6
COC(=O)C1=C(c2ccc(OCc3ccccc3)cc2)C[C@@H]2CC[C@H]1N2C(=O)NCc1ccc(C(C)(C)C)cc1	.	-3	33*	-32	50*
COCOC1CCC2C3CCC4=CC(=O)CCC4=C3C=CC12C (stereo not drawn)	.	5	26	10	.
c1ccc(C(c2ccccc2)c2ccncc2)cc1	.	-3	-8	6	.
CCCCCSc1cc(OC)c(CCN)cc1OC	-1	19*	11	6	.	SIAE inh conf=2
COc1ccc(C(O)P(=O)(Oc2ccccc2)Oc2ccccc2)cc1 (stereo not drawn)	.	-8	25	-5	.
C[C@]12CC[C@@H]3c4ccc(O)c(O)c4CC[C@H]3[C@@H]1CC[C@@H]2O	-2	-7	30*	28	19
COC(=O)C1=C(c2ccc(OCc3ccccc3)cc2)C[C@@H]2CC[C@H]1N2C(=O)NCc1ccccc1	.	-5	21	-23	.
OCC#CC[N+]1(CC#Cc2ccccc2)CCOCC1	-7	2	-1	2	.
COC(=O)C1=C(c2ccc(OCc3ccccc3)cc2)C[C@@H]2CC[C@H]1N2C(=O)NCc1cccc(OC)c1	.	-11	31*	-37	35*
COc1cc(O)c(C(=O)O)c(-c2cc(O)c(O)cc2C)c1	.	13	37*	21	33*
SMILES	RBBP9 inh	SIAE primary	ABHD4 inh	HTRA1 inh	mABHD4 conf	others
COc1cccc(C(=O)N2CCC3(CC2)OCCO3)c1	-1	4	-3	-1	.
COC(=O)C1=C(c2ccc(OCc3ccccc3)cc2)C[C@@H]2CC[C@H]1N2C(=O)NCc1ccc(OC)cc1	.	-9	41*	-40	43*
COc1cc(/C=C/c2nc3ccccc3c(=O)n2-c2ccc(O)cc2)ccc1O	.	8	39*	0	45*
COc1cc(C(=S)N2CCOCC2)cc(OC)c1OC(=O)Cc1ccccc1	1	19*	-3	-7	.	SIAE inh conf=5
CCOC(=O)c1cnc(SCc2ccc(Cl)c(Cl)c2)nc1N1CC1	.	-3	-17	-44	.
N#CC[N+]1(CCCNP2(=O)C=C(c3ccccc3)OC(c3ccccc3)=C2)CCOCC1	-7	18*	-1	3	.	SIAE inh conf=-4
CCCCCCn1c(O)c(C=Nc2ccccc2N2CCOCC2)c(=O)[nH]c1=S	-6	0	-1	.	.
CCOP(=O)(OCC)C(NC(=O)c1ccccc1C)C(Cl)(Cl)Cl (stereo not drawn)	-3	19*	-4	6	.	SIAE inh conf=2
CC1(O)CCC2C3CCC4=CC(=O)CCC4=C3C=CC21C (stereo not drawn)	.	19*	-3	-4	.	SIAE inh conf=0
Brc1ccc2[nH]cc(C=NN3CCCCCC3)c2c1	.	0	10	-28	.
c1ccc(-c2ccc(CN3Cc4ccccc4-n4nncc4C3)cc2)cc1	.	-4	-8	-16	.
COC(=O)C1=C(c2ccc(F)cc2OCc2ccccc2)C[C@@H]2CC[C@H]1N2C(=O)NC1Cc2ccccc2C1	.	-4	-17	-47	.
CCCCCCCSc1cc(OC)c(CCN(C)C)cc1OC	4	7	32*	21	35*
Cc1cc(OCC(=O)O)c2c3c(c(=O)oc2c1)CCCC3	6	3	-2	4	.
O=C1C=C2C=C[C@@H]3CC2(O1)[C@H]1CCCCN31	.	6	0	1	.
C/C(=N\NC(=O)c1ccccc1O)c1c(O)n(C2CCCCC2)c(=O)[nH]c1=O	.	-6	37*	17	44*
Cc1ccc(-n2c(=S)[nH]c3ccc(C)cc3c2=O)cc1	.	-4	46*	-2	33*
Cc1cccc(-c2nc3ccc(C(=O)N4CCC5(CC4)OCCO5)cc3nc2-c2cccc(C)c2)c1	.	-7	32*	-35	48*
O=P(Oc1ccccc1)(Oc1ccccc1)C(O)c1ccc(Cl)cc1 (stereo not drawn)	.	1	32*	-8	16
COC(=O)C1(F)C(=O)NC(=O)NC1O (stereo not drawn)	.	2	-8	.	.
CC(C)OC(=O)C1C(c2ccc(I)cc2)CC2CCC1N2C (stereo not drawn)	.	-4	-2	.	.
O=C1CC(c2cccnc2)=NN1c1ccccc1	-5	28*	4	4	.	SIAE inh conf=-7
